Laboratory results published in ChEMBL document CHEMBL1629555, “Antimalarial activity of phenylthiazolyl-bearing hydroxamate-based histone deacetylase inhibitors” (Antimicrob Agents Chemother, 2008).
The source made the active and inactive calls. The rule behind the calls is not given here.

Assays:
[1] = Cmax in ICR mouse at 50 mg/kg/day, po by LC/MS analysis; assay type: ADME, organism-based; set-up: dose 50 mg/kg/day, route oral; details: in vivo
Summary of the method: (§1)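 Male ICR mice, 8 weeks old, got one 50 mg/kg dose either orally or subcutaneously, with three groups of six mice per route. One mouse per group was killed at 15, 30 and 60 min and at 3, 6 and 24 h. Plasma was deproteinized with 2 volumes of acetonitrile and analysed by LC-MS/MS on a C18 column against 0–500 ng/ml standards, with parent and acid metabolite measured in the same sample. Each six-mouse group was treated as one "animal" and fitted to a two-compartment model. AUC was taken by the linear trapezoidal rule extrapolated to infinity, and Cmax and Tmax were read per "animal".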

[2] = tested on: Mus musculus; experiment: Toxicity in Plasmodium berghei-infected mouse assessed as mortality at split dose of 640 mg/kg/day, po for 3 days; assay type: organism-based; set-up: route oral; details: in vivo, 72 h
[3] = tested on: Plasmodium berghei; experiment: Antimalarial activity against Plasmodium berghei infected in mouse assessed as parasitemia level at 320 mg/kg/day for 3 days measured on day 3 (reference value: 0.46%); assay type: functional
Summary of the method: (§2)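 Mice were infected ip with 10^6 P. berghei-parasitized erythrocytes. The compound was given orally once daily on days 3, 4 and 5 post-infection in hydroxyethylcellulose-Tween 20 vehicle, alone or together with chloroquine, with 5 mice per dose group. Parasitemia (%) was read on days 3 and 6, and cures were counted as animals cured out of 5.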

[4] = Tmax in ICR mouse at 50 mg/kg/day, po by LC/MS analysis; assay type: ADME, organism-based; set-up: route oral; details: in vivo; summary of the method: as §1
[5] = tested on: Plasmodium berghei; experiment: Antimalarial activity against Plasmodium berghei infected in mouse assessed as parasitemia level at split dose of 320 mg/kg/day, po for 3 days measured on day 6 relative to control; assay type: functional
Summary of the method: (§3)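 Blood-stage P. berghei model: mice inoculated ip with 10^6 parasitized erythrocytes. Oral treatment for 3 days, with the daily dose split, in hydroxyethylcellulose-Tween 20 vehicle. Day-6 parasitemia expressed as a fraction of control parasitemia.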

[6] = tested on: Plasmodium falciparum; experiment: Antimalarial activity against chloroquine-resistant Plasmodium falciparum FVO infected in Aotus lemurinus leminurus monkey assessed as reduction in parasitemia at 32 mg/kg/day, po for 3 days; assay type: functional, organism-based
[7] = tested on: Plasmodium berghei; experiment: Antimalarial activity against Plasmodium berghei infected in mouse assessed as parasitemia level at split dose of 160 mg/kg/day, po for 3 days measured on day 6 relative to control; assay type: functional; summary of the method: as §3
[8] = tested on: Plasmodium berghei; experiment: Antimalarial activity against Plasmodium berghei infected in mouse assessed as parasitemia level at 32 mg/kg/day for 3 days measured on day 3 (reference value: 0.46%); assay type: functional; summary of the method: as §2
[9] = AUC in ICR mouse at 50 mg/kg/day, sc by LC/MS analysis; assay type: ADME, organism-based; set-up: route subcutaneous; details: plasma; summary of the method: as §1
[10] = tested on: Plasmodium berghei; experiment: Antimalarial activity against Plasmodium berghei infected in mouse assessed as effect on cure rate at split dose of 80 mg/kg/day, po for 3 days; assay type: functional, organism-based
Summary of the method: (§4)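 Mice were infected ip with 10^6 P. berghei-parasitized erythrocytes. The compound was given in hydroxyethylcellulose-Tween 20 vehicle, 5 mice per group, starting on day 3 post-infection. Regimens were once-daily or split daily oral doses over 3 days, subcutaneous dosing, or dosing over 7 days. Read-outs were posttreatment parasitemia on day 6 as a fraction of controls and the number of mice cured.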

[11] = tested on: Plasmodium berghei; experiment: Antimalarial activity against Plasmodium berghei infected in mouse assessed as parasitemia level at 320 mg/kg/day for 3 days measured on day 6 (reference value: 37%); assay type: functional; summary of the method: as §2
[12] = tested on: Plasmodium berghei; experiment: Antimalarial activity against Plasmodium berghei infected in mouse assessed as parasitemia level at split dose of 40 mg/kg/day, po for 3 days measured on day 6 relative to control; assay type: functional; summary of the method: as §3
[13] = tested on: Plasmodium berghei; experiment: Antimalarial activity against Plasmodium berghei infected in mouse assessed as effect on cure rate at 52 mg/kg/day for 3 days measured on day 6 in presence of 64 mg/kg/day chloroquine; assay type: functional, organism-based; summary of the method: as §2
[14] = tested on: Plasmodium berghei; experiment: Antimalarial activity against Plasmodium berghei infected in mouse assessed as parasitemia level at 0.32 mg/kg/day for 3 days measured on day 3 in presence of 4 mg/kg/day chloroquine (reference value: 0.46%); assay type: functional
[15] = tested on: Plasmodium berghei; experiment: Antimalarial activity against Plasmodium berghei infected in mouse assessed as parasitemia level at split dose of 130 mg/kg/day, po for 7 days measured on day 6 relative to control; assay type: functional
[16] = tested on: Plasmodium berghei; experiment: Antimalarial activity against Plasmodium berghei infected in mouse assessed as parasitemia level at 32 mg/kg/day for 3 days measured on day 3 in presence of 3.6 mg/kg/day chloroquine (reference value: 0.46%); assay type: functional; summary of the method: as §2
[17] = tested on: Plasmodium berghei; experiment: Antimalarial activity against Plasmodium berghei infected in mouse assessed as effect on cure rate at 0.32 mg/kg/day for 3 days; assay type: functional, organism-based
[18] = tested on: Mus musculus; experiment: Toxicity in Plasmodium berghei-infected mouse assessed as mortality at single dose of 80 mg/kg/day, po for 3 days; assay type: organism-based; set-up: route oral; details: in vivo, 72 h
[19] = Cytotoxicity against mouse RAW264.7 cells by MTT assay; assay type: cell-based; details: read-out: LD50 (the source's name)
Summary of the method: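 LC50 in RAW macrophages was determined by MTT assay, given as the mean of 2–4 experiments with range. Selectivity index = RAW LC50 / lowest P. falciparum IC50.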

[20] = tested on: Plasmodium falciparum; experiment: Antimicrobial activity against Plasmodium falciparum D6 infected in Aotus lemurinus lemurinus monkey at […] in presence of azithromycin; assay type: functional
[21] = tested on: Plasmodium berghei; experiment: Antimalarial activity against Plasmodium berghei infected in mouse assessed as parasitemia level at single dose of 20 mg/kg/day, po for 3 days measured on day 6 relative to control; assay type: functional
Summary of the method: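 Mice infected intraperitoneally with 10^6 P. berghei-parasitized erythrocytes. Drug given orally once daily on days 3, 4 and 5 post-infection in hydroxyethylcellulose-Tween 20 vehicle, 5 mice per dose group. Parasitemia measured on day 6 and expressed as a fraction of untreated control parasitemia.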

[22] = Half life in mouse liver microsomes by LC/MS analysis; assay type: ADME, Microsome
[23] = Inhibition of histone deacetylase assessed as alteration of histone H3 acetylation by cell-based assay
Summary of the method: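 About 3 × 10^9 erythrocytes infected with late-trophozoite P. falciparum 3D7 were exposed to compound or to DMSO vehicle for 3.5 h at 37°C, and an untreated sample was taken at the start. Histones were extracted, about 6 × 10^8 parasites were loaded per lane on SDS–15% PAGE, and loading was checked by silver stain. Western blots were probed with anti-tetraacetyl-H4 and anti-diacetyl-H3 antisera and detected by ECL.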

[24] = tested on: Plasmodium berghei; experiment: Antimalarial activity against Plasmodium berghei infected in mouse assessed as parasitemia level at 160 mg/kg/day for 3 days measured on day 3 (reference value: 0.46%); assay type: functional; summary of the method: as §2
[25] = tested on: Plasmodium berghei; experiment: Antimalarial activity against Plasmodium berghei infected in mouse assessed as effect on cure rate at 32 mg/kg/day for 3 days measured on day 6 in presence of 3.6 mg/kg/day chloroquine; assay type: functional, organism-based; summary of the method: as §2
[26] = tested on: Plasmodium berghei; experiment: Antimalarial activity against Plasmodium berghei infected in mouse assessed as effect on cure rate at 320 mg/kg/day for 3 days; assay type: functional, organism-based; summary of the method: as §2
[27] = tested on: Plasmodium berghei; experiment: Antimalarial activity against Plasmodium berghei infected in mouse assessed as effect on cure rate at split dose of 640 mg/kg/day, po for 3 days; assay type: functional, organism-based; summary of the method: as §4
[28] = tested on: Mus musculus; experiment: Toxicity in Plasmodium berghei-infected mouse assessed as mortality at single dose of 40 mg/kg/day, po for 3 days; assay type: organism-based; set-up: route oral; details: in vivo, 72 h
[29] = tested on: Plasmodium berghei; experiment: Antimalarial activity against Plasmodium berghei infected in mouse assessed as effect on cure rate at 32 mg/kg/day for 3 days; assay type: functional, organism-based; summary of the method: as §2
[30] = tested on: Plasmodium berghei; experiment: Antimalarial activity against Plasmodium berghei infected in mouse assessed as effect on cure rate at split dose of 320 mg/kg/day, po for 3 days; assay type: functional, organism-based; summary of the method: as §4

SMILES: Nc1cccc(-c2csc(NC(=O)CCCCCCC(=O)NO)n2)c1
- Cmax [1]: 2500 ng/mL
- Activity [2]: Non-toxic
- Activity [3]: 0.52%
- Tmax [4]: 49.8 min
- fold change (FC) [5]: 0.004
- inhibition [6]: Active
- fold change (FC) [7]: 0.03
- Activity [8]: 0.38%
- AUC [9]: 3600 ng·h/mL
- Activity [10]: inactive
- Activity [11]: 0.107%
- fold change (FC) [12]: 0.32
- Activity [13]: inactive
- Activity [14]: 0.72%
- fold change (FC) [15]: 0.01
- Activity [16]: 0.44%
- Activity [17]: inactive
- Activity [18]: Non-toxic
- CC50 [19]: 600 nM
- fractional inhibitory concentration index (FICI) [20]: 1.7
- fold change (FC) [21]: 0.57
- half-life [22]: 11 min
- IC50 [23]: 10.4 nM
- Activity [24]: 0.64%
- Activity [25]: inactive
- Activity [26]: inactive
- Activity [27]: inactive
- Activity [28]: Non-toxic
- Activity [29]: inactive
- Activity [30]: inactive
